Experiments:
Rattus norvegicus [1] = assay: Antiinflammatory activity against carrageenan-induced paw edema in po dosed rat administered 1 hr before carrageenan challenge assessed after 4 hrs; type: functional
In short: (§1)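 Rats of about 200 g dosed orally; 1 h later, 1 mg carrageenan in […] physiological solution injected subplantar into the hind left paw. Paw volume measured hourly for 4 h by plethysmometer, dipping the paw in 0.45% saline. Read-out is % change in paw volume versus baseline, given as % inhibition of oedema ± S.E. Indomethacin served as reference.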

Rattus norvegicus [2] = assay: Antiinflammatory activity against carrageenan-induced paw edema in po dosed rat administered 1 hr before carrageenan challenge assessed after 1 hr; type: functional; in short: as §1
Biomphalaria alexandrina = assay: Molluscicidal activity against Biomphalaria alexandrina assessed as mortality at 10 ppm after 24 hrs; type: organism-based; settings: in vivo
In short: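 Compounds dissolved with a few drops of Tween 20 and 2 mL DMSO, then diluted with untreated Nile raw water to 1, 5 or 10 ppm in aerated glass jars. Ten snails per concentration held 24 h at 25 °C. Mean number killed over three repeats recorded. Controls received Tween 20/DMSO in water; Bayluscide served as reference. Follows WHO guidelines, modified.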

Rattus norvegicus [3] = assay: Antiinflammatory activity against carrageenan-induced paw edema in po dosed rat administered 1 hr before carrageenan challenge assessed after 2 hrs; type: functional; in short: as §1
Rattus norvegicus [4] = assay: Antiinflammatory activity against carrageenan-induced paw edema in po dosed rat administered 1 hr before carrageenan challenge assessed after 3 hrs; type: functional; in short: as §1

In the case of `Clc1ccc(OCc2nnc3snnn23)c(Cl)c1`, the “inhibition (INH)” value (Rattus norvegicus [1]) is reported as 74.03%, the “inhibition (INH)” value (Rattus norvegicus [2]) is reported as 70.78% and the Activity (Biomphalaria alexandrina) is reported as “Toxic”. For the same compound, the “inhibition (INH)” value (Rattus norvegicus [3]) was 94.8% and the “inhibition (INH)” value (Rattus norvegicus [4]) was 108.482%.
With `Clc1ccc(OCc2nnc3n2N=C(c2ccccc2)CS3)c(Cl)c1` the “inhibition (INH)” value (Rattus norvegicus [1]) was 48.51%, the “inhibition (INH)” value (Rattus norvegicus [2]) was 27.66% and the “inhibition (INH)” value (Rattus norvegicus [3]) was 45.62%. For the same compound, the “inhibition (INH)” value (Rattus norvegicus [4]) was 60.42%.
`Clc1ccc(OCc2nnc3sc(-c4ccco4)nn23)c(Cl)c1` was tested, and the “inhibition (INH)” value (Rattus norvegicus [1]) was 93.97%, the “inhibition (INH)” value (Rattus norvegicus [2]) was 51.38% and the “inhibition (INH)” value (Rattus norvegicus [3]) was 54.62%. For the same compound, the “inhibition (INH)” value (Rattus norvegicus [4]) was 99.24%.
For `Clc1ccc(OCc2nn3c(COc4ccc(Cl)cc4Cl)nnc3s2)c(Cl)c1`, the “inhibition (INH)” value (Rattus norvegicus [1]) was 58.48%, the “inhibition (INH)” value (Rattus norvegicus [2]) was 26.95% and the “inhibition (INH)” value (Rattus norvegicus [3]) was 48.4%. For the same compound, the “inhibition (INH)” value (Rattus norvegicus [4]) was 63.15%.
With `O=[N+]([O-])c1ccc(-c2nn3c(COc4ccc(Cl)cc4Cl)nnc3s2)c([N+](=O)[O-])c1` the “inhibition (INH)” value (Rattus norvegicus [1]) was 63.95%, the “inhibition (INH)” value (Rattus norvegicus [2]) was 32.16% and the “inhibition (INH)” value (Rattus norvegicus [3]) was 66.06%. The “inhibition (INH)” value (Rattus norvegicus [4]) was 68.04%.
`COc1ccc(-c2nn3c(COc4ccc(Cl)cc4Cl)nnc3s2)cc1` was tested, and the “inhibition (INH)” value (Rattus norvegicus [1]) was 44.34%, the “inhibition (INH)” value (Rattus norvegicus [2]) was 26.75% and the “inhibition (INH)” value (Rattus norvegicus [3]) was 46.22%. For the same compound, the “inhibition (INH)” value (Rattus norvegicus [4]) was 56.34%.
`Nn1c(S)nnc1COc1ccc(Cl)cc1Cl` was tested, and the “inhibition (INH)” value (Rattus norvegicus [1]) was 81.75%, the “inhibition (INH)” value (Rattus norvegicus [2]) was 50% and the Activity (Biomphalaria alexandrina) was “Toxic”. The “inhibition (INH)” value (Rattus norvegicus [3]) was 60.3% and the “inhibition (INH)” value (Rattus norvegicus [4]) was 102.8511%.
`Clc1ccc(OCc2nnc3n2N=C(c2cc4ccccc4o2)/C(=C/c2cn(-c4ccccc4)nc2-c2cc4ccccc4o2)S3)c(Cl)c1` was tested, and the “inhibition (INH)” value (Rattus norvegicus [1]) was 35.78%, the “inhibition (INH)” value (Rattus norvegicus [2]) was 29.71% and the “inhibition (INH)” value (Rattus norvegicus [3]) was 41.32%. For the same compound, the “inhibition (INH)” value (Rattus norvegicus [4]) was 59.66%.
`COc1ccc2c(c1)c(CC(=O)O)c(C)n2C(=O)c1ccc(Cl)cc1` [INDOMETHACIN] was tested, and the “inhibition (INH)” value (Rattus norvegicus [1]) was 20.19%, the “inhibition (INH)” value (Rattus norvegicus [2]) was 24.8% and the “inhibition (INH)” value (Rattus norvegicus [3]) was 20.97%. For the same compound, the “inhibition (INH)” value (Rattus norvegicus [4]) was 26.29%.
In the case of `O=C(Nc1ccc([N+](=O)[O-])cc1Cl)c1cc(Cl)ccc1O` [NICLOSAMIDE], the Activity (Biomphalaria alexandrina) is reported as “Toxic”.

Reference: ChEMBL document CHEMBL1157870, “Synthesis of 3-((2,4-dichlorophenoxy)methyl)-1,2,4-triazolo(thiadiazoles and thiadiazines) as anti-inflammatory and molluscicidal agents” (Eur J Med Chem, 2010)
